# A selection: hits, their analogues and other compounds. The true share with any hit is near 29%.
# Ecoli WT expand = growth inhibitors of wild-type E. coli, primary screen, strain BW25113, expanded library, OD600; AID 710, 2007; OD600 absorbance; growth inhibition, % at 100 µM; hit rate 0.15% among 98,000;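 active = growth inhibition above about 50% at one test dose, limit read from the data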;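 also: growth measured after 20 h incubation at 37 °C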
# CYP2C19 inh = blockers of cytochrome P450 2C19 activity – biochemical, luminescence, ADME assay, primary screen. CYP2C19 Supersomes, luciferin-H EGE luminescence, 30 min. hit rate 21% among 96,000. inhibition, % at 5 µM;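 active = CYP2C19 inhibition above a set limit at 5 µM in the primary screen, cut at about 50% in these data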
# Target sequence (P33261 whole entry, looked up): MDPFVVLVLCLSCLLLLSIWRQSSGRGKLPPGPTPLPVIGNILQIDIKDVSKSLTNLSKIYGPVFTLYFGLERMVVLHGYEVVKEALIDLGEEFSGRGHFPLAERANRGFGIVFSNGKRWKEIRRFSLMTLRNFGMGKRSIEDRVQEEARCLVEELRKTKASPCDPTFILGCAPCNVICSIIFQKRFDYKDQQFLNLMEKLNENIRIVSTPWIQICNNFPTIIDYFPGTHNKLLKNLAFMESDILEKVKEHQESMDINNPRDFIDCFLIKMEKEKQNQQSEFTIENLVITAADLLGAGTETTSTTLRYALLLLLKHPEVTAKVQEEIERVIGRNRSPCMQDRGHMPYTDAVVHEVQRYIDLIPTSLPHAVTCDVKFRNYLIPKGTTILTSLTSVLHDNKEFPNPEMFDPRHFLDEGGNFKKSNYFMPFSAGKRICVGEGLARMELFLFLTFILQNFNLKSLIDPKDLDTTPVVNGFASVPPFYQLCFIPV
# CYP2C9 act = human CYP2C9 activators, primary screen, biochemical, luminescence. recombinant CYP2C9, luciferin-H conversion; active compounds read high; factor 1 = untreated enzyme, 0 = blocked. activation factor at 5 µM. hit rate 1.4% among 96,000. AID 1024, 2008;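 active = activation factor of 2 or more for CYP2C9 at a 5 µM dose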
# CYP2C19 activ = human CYP2C19 activators, primary screen, biochemical, luminescence | Cytochrome P450 2C19 (Homo sapiens), P33261 | recombinant CYP2C19, luciferin-H EGE luminescence; active compounds read high; 0 = fully inhibited enzyme, 1 = untreated enzyme | activation factor at 5 µM | 96,000 tested, under 10 active;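 active = activation factor of at least 2 at 5 µM in the primary screen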
# CYP2C9 inhib = blockers of cytochrome P450 2C9 activity – biochemical, luminescence, ADME assay, primary screen | P11712 | CYP2C9 Supersomes, luciferin-H conversion | inhibition, % at 5 µM | hit rate 20% among 96,000;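 active = blocking of liver enzyme CYP2C9 beyond about 50% at 5 µM, limit read from the data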
# Ecoli tolC = growth inhibitors of E. coli tolC mutant, primary screen, strain BW25113 ΔtolC::kan, 384-well. OD615. growth inhibition, % at 10 µM (by protocol). hit rate 2.2% among 65,000;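 active = growth inhibition at or above a cutoff equal to the mean over every tested compound plus 3 SD, cut at about 60% in these data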;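 also: growth measured after 20 h incubation at 37 °C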
#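 Material: E. coli BW25113 ΔtolC::kan, tolC deletion mutant strain. Measure: percent growth inhibition. Schedule: 37 °C, 20 h exposure. Doses: single-point testing at 10 µM. Signal: A615 absorbance measurement. Buffer or medium: kanamycin-containing LB broth (50 µg/mL).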
# Hits are given with their value; 0 = inactive; - = no result shown.
SMILES,Ecoli WT expand,CYP2C19 inh,CYP2C9 act,CYP2C19 activ,CYP2C9 inhib,Ecoli tolC
COc1ccc(S(=O)(=O)O/N=C2\CCCc3ccccc32)cc1,0,0,0,0,0,-
CCCC(=O)NC(c1ccc(OC)c(OC)c1)c1c(O)ccc2ccccc12 (stereo not drawn),0,74.0,0,0,70.9,-
NC(=O)c1nn(-c2ccccc2)nc1N,0,0,0,0,0,0
Cc1ccc2nc3c(cc(C#N)c(=O)n3CC3CCCO3)c(=O)n2c1 (stereo not drawn),0,0,0,0,0,0
NC(=O)c1ccc(-c2ncc(-c3ccccc3)o2)cc1,0,0,0,0,0,0
N=c1cc(C2(O)CCCCC2)n2c(nc3ccccc32)s1,0,0,0,0,58,0
O=C1Nc2ccccc2C12OCC(COc1ccc(Cl)cc1)O2 (stereo not drawn),0,84,0,0,0,93
Cc1nc2c(C(=O)N3CCCC3)cnn2c(C)c1Cc1c(F)cccc1Cl,0,53.6,0,0,0,-
COCCNC(=O)c1cn(C)c2ccc(S(=O)(=O)N(C)C3CCCCC3)cc2c1=O,0,0,0,0,0,0
C=CCSc1nnc2n(-c3ccccc3OC)c(=O)c3c4c(sc3n12)CCC4,0,0,0,0,0,0
COc1ccc(C)cc1NC(=O)CN1CCN(CC(=O)Nc2ccccc2F)CC1,0,60.7,0,0,0,0
COc1ccc(NC(C)=O)cc1NC(=O)CN1CCN(CC(=O)Nc2ccc(Cl)cc2)CC1,0,67.0,0,0,0,0
COc1cccc(Nc2c(F)c(F)c(F)c(F)c2C(=O)O)c1,0,0,0,0,61.1,0
Cc1cc(C)c(S(=O)(=O)N2CCN(c3ccc([N+](=O)[O-])c(NCc4ccco4)c3)CC2)c(C)c1,0,0,0,0,53,-
CCCNC(=O)CC1Sc2ccccc2NC1=O (stereo not drawn),0,0,2.4,0,0,0
CCOC(=O)c1[nH]c2ccc(OC)cc2c1NC(=O)C(C)N1CCSCC1 (stereo not drawn),0,81,0,0,84,0
COc1ccc(CCNC(=O)C2CC(c3c(Cl)cccc3Cl)=NO2)cc1 (stereo not drawn),0,0,0,0,0,-
CC1Sc2ccccc2N(CC(=O)N(C(C)C)C(C)C)C1=O (stereo not drawn),0,0,0,0,0,-
C=C(C)COc1ccc(-c2ncncc2Oc2ccc(OC)cc2)c(O)c1,0,92,0,0,98,66
C=CCn1c(SCC(=O)c2ccccc2)nnc1-c1ccc2c(c1)OCO2,0,77,0,0,0,0
CN1CCc2c(sc3c2C(=O)NC(c2cccc(OC(=O)c4cccs4)c2)N3)C1 (stereo not drawn),0,0,0,0,0,0
CCOc1ccc(OCC)c(NS(=O)(=O)c2cccc3nsnc23)c1,0,0,0,0,0,0
CCN(C(=O)CSc1nc2ccccc2n1CCc1ccccc1)C1CCS(=O)(=O)C1 (stereo not drawn),0,67,0,0,0,-
COc1ccc(-c2cc3ccccc3n2CC(O)CNC(CO)(CO)CO)cc1 (stereo not drawn),0,0,0,0,0,0
COc1cccc(CNC(=O)Cn2cc3c(n2)CCCCC3)c1,0,92,2.4,0,0,0
SMILES,Ecoli WT expand,CYP2C19 inh,CYP2C9 act,CYP2C19 activ,CYP2C9 inhib,Ecoli tolC
CCNCC(O)COCC(O)CNCC (stereo not drawn),0,0,0,0,0,0
COC(=O)CCCC(=O)Nc1ccc(Cl)c(Cl)c1,0,-,-,-,-,0
COC(=O)c1c(C)noc1-c1cc(C)on1,0,0,0,0,0,0
Cc1nn(C(C)(C)C)c(OC(=O)c2cccs2)c1S(=O)(=O)c1ccccc1,0,0,0,0,87,0
Cc1ccc(-c2nnn(CC(=O)NC3CCCc4ccccc43)n2)cc1 (stereo not drawn),0,0,0,0,0,-
Cc1ccc(S(=O)(=O)N2CCCC2C(=O)O)s1 (stereo not drawn),0,0,0,0,0,-
COC(=O)C(NC(C)=O)(Nc1nc(C)cs1)C(F)(F)F (stereo not drawn),0,0,0,0,0,-
COC(=O)CSc1nnc2n1C(C)(C)Cc1ccccc1-2,0,0,0,0,0,0

# Bioassay records deposited in PubChem BioAssay by several laboratories.
